Screening results from PubChem.
ANO1 activ: mouse TMEM16A channel activation, primary screen; Q8BHY3; HEK293 TMEM16A/YFP-H148Q/I152L, iodide quench fluorescence; hits give low values; B-score at 10 µM; actives 0.3% (n = 340,000); AID 623877;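 active = fluorescence-ratio B-score plate-corrected deviation score at least 3 library SD below zero, with starting fluorescence score within 5 deviations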;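 also: channel opened by trigger with iodide after compound preincubation; score built on the fluorescence ratio of max minus min over baseline; more negative score means more quench and so TMEM16A activation or potentiation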
Target sequence (Q8BHY3 whole entry, looked up): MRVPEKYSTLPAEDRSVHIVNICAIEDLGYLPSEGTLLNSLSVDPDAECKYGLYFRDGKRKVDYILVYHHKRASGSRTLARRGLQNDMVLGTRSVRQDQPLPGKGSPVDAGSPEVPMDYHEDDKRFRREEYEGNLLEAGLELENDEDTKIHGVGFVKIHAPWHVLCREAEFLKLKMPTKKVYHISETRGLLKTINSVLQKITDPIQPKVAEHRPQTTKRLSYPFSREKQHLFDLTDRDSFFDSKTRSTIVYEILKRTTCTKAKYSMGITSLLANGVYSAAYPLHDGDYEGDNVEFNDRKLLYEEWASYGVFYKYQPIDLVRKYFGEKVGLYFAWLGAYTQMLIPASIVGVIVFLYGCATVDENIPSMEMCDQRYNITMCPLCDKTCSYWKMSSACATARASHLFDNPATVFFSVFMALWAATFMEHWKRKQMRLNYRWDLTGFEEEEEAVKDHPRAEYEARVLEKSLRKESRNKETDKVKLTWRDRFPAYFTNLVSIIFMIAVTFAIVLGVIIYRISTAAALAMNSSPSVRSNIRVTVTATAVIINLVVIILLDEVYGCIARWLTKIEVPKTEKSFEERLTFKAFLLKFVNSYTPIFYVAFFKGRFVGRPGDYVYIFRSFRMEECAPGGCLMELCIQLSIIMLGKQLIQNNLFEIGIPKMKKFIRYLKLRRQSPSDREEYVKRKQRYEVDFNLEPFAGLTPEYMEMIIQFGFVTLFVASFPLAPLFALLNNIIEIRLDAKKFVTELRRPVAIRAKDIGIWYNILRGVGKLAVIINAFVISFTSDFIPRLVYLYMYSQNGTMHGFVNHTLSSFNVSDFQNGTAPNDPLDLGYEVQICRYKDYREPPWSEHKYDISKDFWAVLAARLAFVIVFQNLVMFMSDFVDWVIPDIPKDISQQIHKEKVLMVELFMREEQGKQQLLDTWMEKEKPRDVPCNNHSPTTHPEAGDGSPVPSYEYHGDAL
MC4R barr agon: activates human MC4R beta-arrestin recruitment. P32245. U2OS MC4R beta-arrestin complementation, luminescence; percent of melanotan II response, DMSO zero. activation, % at 8.9 µM. actives 0.98% (n = 360,000). AID 540308;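 active = activation above a per-plate cutoff, the mean activation of sample wells on that plate plus 3 SD, cut at about 8% in these data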
MC4R antag cAMP: human MC4R antagonism in cAMP assay. actives 0.48% (n = 360,000). inhibition, % at 6.5 µM. P32245. MC4R-expressing cells, MTII-stimulated cAMP, LANCE TR-FRET;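 active = inhibition above its plate's cutoff, the mean of tested wells on that plate plus 3 SD, cut at about 29% in these data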
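System: U2OS-MC4R stable cell line; Technique: Eu-cAMP/anti-cAMP TR-FRET, emission 671 nm; Repeats: single well per compound; Also added: Melanotan II; Dosing: one concentration, 6.5 µM nominal; Schedule: 30-min compound, 1-h challenge, 1-h detection, room temperature.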
TMEM16A inh: blocks the mouse calcium-activated chloride channel TMEM16A | HEK293 TMEM16A/YFP iodide influx fluorescence, ionomycin | actives 1.2% (n = 310,000) | AID 588511 | normalized B-score (activity score, 25-100; higher = stronger inhibition) at 10 µM | Q8BHY3;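 active = ratio plate-corrected score three or more library SD toward inhibition, starting fluorescence score within five deviations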;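 also: score derived from kinetic fluorescence span divided by baseline fluorescence per well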
Beta cell apopt: beta cell apoptosis inhibition; INS-1E cytokine-induced death, ATP luminescence, 48 h; percent of positive-control rescue, neutral wells zero; protection from apoptosis, % (no concentration beside the values); actives 0.8% (n = 300,000);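 active = Every replicate reaches about 75%, or at least half do and their mean reaches it too, limit read from the data; inconclusive = At least half of replicates reach the limit but their mean does not; inactive = Under half of replicates reach the limit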;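 also: higher means more ATP so stronger rescue from cytokine killing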
CSC inhib: cancer stem cell inhibition; cancer stem cell-like cells viability, luminescence; inhibition, % at 7.5 µM; actives 1.1% (n = 300,000); in the data active = inhibition above about 75%; inconclusive = no clear call, values can overlap the other calls; tested in HMLE shEcad cells
Numbers stand for hits; 0 = inactive; ? = inconclusive; - = not tested or not shown. Compounds with a hit are over-represented: about 3.8% of the library has one in this group of screens.

SMILES	ANO1 activ	MC4R barr agon	MC4R antag cAMP	TMEM16A inh	Beta cell apopt	CSC inhib
CC(CN1CCC(O)CC1)c1ccccc1 (stereo unspecified)	0	0	0	0	0	0
O=C1CC2C(CC(OC(=O)c3ccc(-c4ccccc4)cc3)C2CO)O1 (stereo unspecified)	0	0	0	0	0	0
CC1=C(C(=O)OCc2ccccc2)C(c2ccc(-c3ccccc3)cc2)NC(=O)N1CCCC(=O)O (stereo unspecified)	-	-	-	0	0	0
N#CCC(=O)N/N=C/c1cn(Cc2ccc(Cl)cc2Cl)c2ccccc12	0	17	0	0	0	0
COc1ccc(C(=O)NCC(=O)OCC(=O)NCc2ccc3c(c2)OCO3)cc1	0	0	0	-	0	0
O=C(NC(=S)Nc1cccc(Cl)c1N1CCCCC1)c1ccc2c(c1)OCCO2	0	0	0	0	0	82.1
CCn1cc(/C=C(\NC(=O)c2ccc(OC)c(OC)c2)C(=O)NCCCN2CCOCC2)c2ccccc21	-43	0	0	-	-	-
Cc1ccc(C=C2C(Cl)=C(Cl)C(Cl)=C2Cl)cc1	-	-	-	0	0	100
Cc1cc(-n2c(C)cc(C(=O)CSc3nc4ccccc4c(=O)n3Cc3ccco3)c2C)no1	-9.1	0	0	0	0	0
COc1ccc(NC(=O)CN2CCN(c3ccc(F)cc3)CC2)cc1Cl	-11.2	0	0	0	0	0
O=C1CC(c2cccc([N+](=O)[O-])c2)c2ccc3ccccc3c2N1 (stereo unspecified)	0	0	0	25	0	0
Cc1c(C(=O)NCc2cccc([N+](=O)[O-])c2)sc(=O)n1Cc1ccccc1F	-	0	0	-	-	-
Oc1c(Br)cc(/C=N/Nc2ccc(Cl)nn2)cc1Br	0	0	0	0	0	0
O=C(CCNC(=O)c1ccc(Cl)cc1)NCC(c1ccco1)N1CCCC1 (stereo unspecified)	0	0	0	-	-	-
O=[N+]([O-])c1cccc(NC(=S)Nc2nc(-c3ccc(Cl)cc3Cl)cs2)c1	-	-	-	0	0	93
Cc1cccc2nc(CNC(=O)C3CCC(=O)N(Cc4ccccc4F)C3)cn12 (stereo unspecified)	0	0	0	0	0	0
CN(C)CCCN(C(=O)c1ccc2c(c1)CCCC2)c1nc2cc3c(cc2s1)OCO3	0	8.6	0	0	0	0
COC(=O)C1=C(C)NC2=C(C(=O)c3ccccc32)C1c1cccc(OC)c1 (stereo unspecified)	0	0	0	0	0	0
Cc1ccc2sc(N(CCCN(C)C)C(=O)c3ccc(S(=O)(=O)N(C)C4CCCCC4)cc3)nc2c1C	0	0	0	0	-	89
CN1CCN(c2ccccc2NC(=O)c2ccc(-c3ccc(Cl)cc3Cl)o2)CC1	0	0	0	0	0	101
Cc1nn(C(=O)c2cccs2)c(N)c1-c1ccccc1	0	0	0	0	0	0
CC1CCC2(CC1)OCC1(CCC3(COC4(CCC(C)CC4)OC3)C1=O)CO2 (stereo unspecified)	0	9.2	0	0	-	0
C[C@@H]1CN([C@@H](C)CO)C(=O)CCCn2nncc2CO[C@@H]1CN(C)C(=O)OCc1ccccc1	-	0	0	-	-	-
Cc1nc2ccc(NC(=O)c3ccc(C)c(S(=O)(=O)N4CCOCC4)c3)cc2s1	0	0	0	-	0	-
O=C(NCCOc1nc(N2CCCCC2)nc(N2CCCCC2)n1)Nc1ccccc1	0	0	0	0	0	0
SMILES	ANO1 activ	MC4R barr agon	MC4R antag cAMP	TMEM16A inh	Beta cell apopt	CSC inhib
COc1ccc(-c2n[nH]c(C(F)(F)F)c2-c2cc3ccccc3o2)c(O)c1	0	0	0	100	0	102
CC(C(=O)O)N1C(=O)/C(=C/c2cccn2C)SC1=S (stereo unspecified)	0	0	0	0	0	0
Cn1c(O)c(/C=N/Nc2ccccc2)c(=O)n(C)c1=O	0	0	0	0	0	89
COc1cccc(C(=O)NCC(=O)OCC(=O)C(C)(C)C)c1	0	0	0	0	0	0
CC1=C([N+](=O)[O-])C(c2cccc(Br)c2)C2=C(N1)c1ccccc1C2=O (stereo unspecified)	0	0	0	100	0	0
Cc1cc(C)nc(OC(=O)c2c(Cl)cc(Cl)cc2Cl)n1	0	0	0	0	0	0
CC1CCC(C(C)C)C(OCC(O)CNC(C)c2ccccc2)C1 (stereo unspecified)	0	8.3	0	0	0	0
O=C1ON=C(c2ccccc2)/C1=C/c1ccc(O)cc1	0	0	0	0	-	0
O=C(CSc1ccc(Cl)cc1)Nc1ccc(-c2nc3ccccc3[nH]2)cc1	0	10	0	0	0	0
CCOC(=O)N1N=C(c2ccc(C)cc2)CC1(O)C(F)(F)F (stereo unspecified)	0	0	0	0	0	0
COc1ccc(-c2oc3ccccc3c2C#Cc2cncn2C)cc1	0	0	0	-	0	103
CCN1Cc2c(/C=C/c3ccccc3)nc3ccc(OC)cc3c2N(c2cccc(Cl)c2)C1	0	0	0	0	0	107
CC1CCCN(S(=O)(=O)c2ccc(NC(=O)C3CCN(C(=O)c4ccco4)CC3)cc2)C1 (stereo unspecified)	0	0	0	0	0	0
Cc1ccc(NC(=O)CSC2=C(C#N)C(c3ccco3)C3=C(CC(C)(C)CC3=O)N2)cc1 (stereo unspecified)	0	0	0	0	0	-
COc1ccccc1OCCSc1nc2ccc([N+](=O)[O-])cc2s1	0	0	0	100	0	0
COc1cc(NC(C)CCCN)c2ncccc2c1 (stereo unspecified)	0	0	0	0	121	105
COc1ccc(NC(=O)/C(Cl)=C(/Cl)S(=O)Cc2ccccc2Cl)cn1 (stereo unspecified)	-4.6	-	-	-	-	-
Clc1ccc(N=c2ssnc2Cl)cc1	0	0	0	100	0	0
COc1ccc(CN(CC(=O)NCc2ccccc2)C(=O)CCC(=O)Nc2ccccn2)cc1	0	0	0	0	0	0
Cn1c(/C=C/c2ccccc2)nc2ccccc2c1=O	0	0	0	0	0	0
Oc1ccc(-c2csc(Nc3ccccn3)n2)c(O)c1	0	0	0	0	0	103
CCCc1ccc(-c2cc(NC(=O)CSc3nnc(N)s3)n(-c3ccccc3)n2)cc1	0	0	0	0	0	85.1
COc1cc(-c2noc(C)c2/C=C/c2ccc(N)cc2)cc(OC)c1OC	0	0	0	0	0	0
O=c1ccn([C@@H]2O[C@H](CNCC3=Cc4cc(O)ccc4OC3)[C@@H](O)[C@H]2O)c(=O)[nH]1	-	0	0	-	-	-
Cc1ccc2nc(SC(C)C(=O)N3CCOCC3)[nH]c2c1 (stereo unspecified)	0	0	0	0	0	0
COc1ccccc1CN(C)C(=O)c1sccc1-c1ccccc1	0	0	0	0	0	0
COCCCNC(=O)c1cccn2c(=O)c3cc4ccccc4cc3nc12	0	9.1	0	0	0	0
CN(C)c1ccc2nc3ccc(=[N+](C)C)cc-3sc2c1	0	0	0	0	-	96
